Experiments:
[1] = molecular target: Albumin (Bos taurus, UniProt P02769); assay: Apparent half life of the compound in bovine serum albumin in phosphate-buffered saline at pH 7.4; assay type: ADME; settings: cattle, read-out: t1/2(app)
Procedure, shortened: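 Compound incubated at 5–100 μM final (1% DMSO) at 37 °C in 20 mg/mL bovine serum albumin in PBS pH 7.4. Aliquots were quenched with 2 volumes of CH3CN, centrifuged, and analysed by RP-HPLC. Apparent t1/2 came from pseudo-first-order regression of log[compound] vs time.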

[2] = Apparent Half life of the compound in 0.01 M phosphate buffer at pH 5; assay type: physicochemical; settings: read-out: t1/2(app)
Procedure, shortened: (§1)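 Compound (from DMSO stock; 1% DMSO final) incubated at 1–100 μM final at 37 °C with shaking, ionic strength 0.15 M, in 0.01 M PBS pH 7.4 or 0.01 M phosphate buffer pH 5.0. Aliquots taken over time were analysed by RP-HPLC. Apparent t1/2 came from pseudo-first-order rate constants (linear regression of log[compound] vs time), reported as mean ± SD of three experiments.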

[3] = Apparent Half life of the compound in 0.01 M phosphate buffer at pH 5 in presence of 3 mM DTT; settings: read-out: t1/2(app)
[4] = Apparent half life of the compound in rat plasma by HPLC analysis; assay type: ADME, cell-free; settings: read-out: t1/2(app) (converted)
Procedure, shortened: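 Pooled heparinized plasma from male Wistar rats was diluted to 80% (v/v) with PBS pH 7.4. Compound was added at 5–100 μM final (1% DMSO) and incubated at 37 °C with shaking. Aliquots were quenched with 2 volumes of CH3CN, centrifuged, and analysed by RP-HPLC. t1/2 came from log[compound]-vs-time regression, as mean ± SD of three experiments.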

[5] = Apparent Half life of the compound in 0.01 M phosphate-buffered saline at pH 7.4; assay type: physicochemical; settings: read-out: t1/2(app); procedure, shortened: as §1
[6] = Drug degradation in 0.01 M phosphate buffer at pH 5 assessed as N-acylated L-serine product formation by HPLC-UV-MS analysis; assay type: physicochemical
Procedure, shortened: (§2)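 Compound incubated at 37 °C in 0.01 M phosphate buffer pH 5.0 or 0.01 M PBS pH 7.4 (μ = 0.15 M; 1% DMSO) for up to 3 days. Degradation products were followed by RP-HPLC-UV and ESI-MS on a C18 column with acetonitrile/10 mM ammonium acetate (pH 7.0) mobile phase. Products were quantified against calibration curves of pure standards.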

[7] = Drug degradation in 0.01 M phosphate-buffered saline at pH 7.4 assessed as N-acylated L-serine product formation by HPLC-UV-MS analysis; assay type: physicochemical; settings: buffer; procedure, shortened: as §2
[8] = Drug degradation in 0.01 M phosphate-buffered saline at pH 7.4 assessed as N-(2-Naphthoyl)-L-serine product formation by HPLC-UV-MS analysis; assay type: physicochemical; settings: buffer; procedure, shortened: as §2
[9] = Drug degradation in 0.01 M phosphate buffer at pH 5 assessed as N-(2-Naphthoyl)-L-serine product formation at > 2 hrs by HPLC-UV-MS analysis; assay type: physicochemical; settings: pH 5, 2 h; procedure, shortened: as §2
[10] = Drug degradation in 0.01 M phosphate buffer at pH 5 assessed as O-(2-naphthoyl)-L-serine product formation by HPLC-UV-MS analysis; assay type: physicochemical; procedure, shortened: as §2
[11] = Drug degradation in 0.01 M phosphate buffer at pH 5 assessed as time required for N-(2-Naphthoyl)-L-serine product formation by HPLC-UV-MS analysis; assay type: physicochemical; procedure, shortened: as §2
[12] = Drug degradation in 0.01 M phosphate buffer at pH 5 assessed as time required for O-(2-naphthoyl)-L-serine product formation by HPLC-UV-MS analysis; assay type: physicochemical; procedure, shortened: as §2
[13] = Drug degradation in 0.01 M phosphate-buffered saline at pH 7.4 assessed as 2-naphtholic acid product formation after 24 hrs by HPLC-UV-MS analysis; assay type: physicochemical; settings: buffer, pH 7.4, 24 h; procedure, shortened: as §2
[14] = Drug degradation in 0.01 M phosphate buffer at pH 5 assessed as 2-Naphtholic acid product formation at > 2 hrs by HPLC-UV-MS analysis; assay type: physicochemical; settings: pH 5, 2 h; procedure, shortened: as §2
[15] = molecular target: T1, N-acylethanolamine-hydrolyzing acid amidase (Rattus norvegicus, UniProt Q5KTC7); assay: Inhibition of rat recombinant NAAA expressed in HEK293 cells using heptadecenoylethanolamide as substrate after 30 mins by LC/MS analysis; assay type: cell-based
T1 sequence (Q5KTC7 whole entry): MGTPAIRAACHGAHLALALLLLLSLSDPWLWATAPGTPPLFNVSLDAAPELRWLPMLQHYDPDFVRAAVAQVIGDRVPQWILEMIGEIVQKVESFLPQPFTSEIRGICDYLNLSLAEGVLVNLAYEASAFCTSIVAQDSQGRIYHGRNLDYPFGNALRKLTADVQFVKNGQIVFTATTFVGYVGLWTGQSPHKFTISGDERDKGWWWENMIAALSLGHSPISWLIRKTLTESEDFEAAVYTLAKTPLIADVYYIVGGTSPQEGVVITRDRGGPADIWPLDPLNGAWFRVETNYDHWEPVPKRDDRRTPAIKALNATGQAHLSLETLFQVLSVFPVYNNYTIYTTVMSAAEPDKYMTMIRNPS
Procedure, shortened: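 Recombinant rat NAAA incubated 30 min at 37 °C in 50 mM sodium hydrogen phosphate buffer pH 5.0 containing 0.1% Triton X-100, 3 mM DTT and heptadecenoylethanolamide substrate (50 mM as printed). The reaction was stopped with cold methanol containing 1 nmol heptadecanoic acid. Product was measured by LC/MS with negative ESI, selected ion monitoring at m/z 267.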

[16] = Apparent half life of the compound in 50% v/v human plasma by HPLC analysis; assay type: ADME, cell-free; settings: 50% v/v plasma, read-out: t1/2(app)
Procedure, shortened: (§3)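 Rat or human plasma at 50% (v/v) was preincubated with BNPP, eserine, PMSF, EDTA or vehicle, then compound was added and kept at 37 °C. Aliquots taken at regular time points were quenched with 2 volumes of CH3CN, centrifuged, and analysed by RP-HPLC. Apparent t1/2 came from log[compound]-vs-time regression.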

[17] = Apparent half life of the compound in 50% v/v human plasma by HPLC analysis in presence of PMSF; assay type: ADME, cell-free; settings: 50% v/v plasma, with PMSF, read-out: t1/2(app); procedure, shortened: as §3
[18] = Apparent half life of the compound in 50% v/v human plasma by HPLC analysis in presence of BNPP; assay type: ADME, cell-free; settings: 50% v/v plasma, with BNPP, read-out: t1/2(app); procedure, shortened: as §3
[19] = Apparent half life of the compound in 50% v/v rat plasma by HPLC analysis in presence of EDTA; assay type: ADME, cell-free; settings: 50% v/v plasma, with EDTA, read-out: t1/2(app); procedure, shortened: as §3
[20] = Apparent half life of the compound in 50% v/v rat plasma by HPLC analysis; assay type: ADME, cell-free; settings: 50% v/v plasma, read-out: t1/2(app); procedure, shortened: as §3
[21] = Apparent half life of the compound in 50% v/v rat plasma by HPLC analysis in presence of eserine; assay type: ADME, cell-free; settings: 50% v/v plasma, with eserine, read-out: t1/2(app); procedure, shortened: as §3
[22] = Apparent half life of the compound in 50% v/v rat plasma by HPLC analysis in presence of PMSF; assay type: ADME, cell-free; settings: 50% v/v plasma, with PMSF, read-out: t1/2(app); procedure, shortened: as §3
[23] = Apparent half life of the compound in 50% v/v human plasma by HPLC analysis in presence of eserine; assay type: ADME, cell-free; settings: 50% v/v plasma, with eserine, read-out: t1/2(app); procedure, shortened: as §3
[24] = Apparent half life of the compound in 50% v/v human plasma by HPLC analysis in presence of EDTA; assay type: ADME, cell-free; settings: 50% v/v plasma, with EDTA, read-out: t1/2(app); procedure, shortened: as §3
[25] = Apparent half life of the compound in 50% v/v rat plasma by HPLC analysis in presence of BNPP; assay type: ADME, cell-free; settings: 50% v/v plasma, with BNPP, read-out: t1/2(app); procedure, shortened: as §3

Sequence of Albumin (P02769 whole entry): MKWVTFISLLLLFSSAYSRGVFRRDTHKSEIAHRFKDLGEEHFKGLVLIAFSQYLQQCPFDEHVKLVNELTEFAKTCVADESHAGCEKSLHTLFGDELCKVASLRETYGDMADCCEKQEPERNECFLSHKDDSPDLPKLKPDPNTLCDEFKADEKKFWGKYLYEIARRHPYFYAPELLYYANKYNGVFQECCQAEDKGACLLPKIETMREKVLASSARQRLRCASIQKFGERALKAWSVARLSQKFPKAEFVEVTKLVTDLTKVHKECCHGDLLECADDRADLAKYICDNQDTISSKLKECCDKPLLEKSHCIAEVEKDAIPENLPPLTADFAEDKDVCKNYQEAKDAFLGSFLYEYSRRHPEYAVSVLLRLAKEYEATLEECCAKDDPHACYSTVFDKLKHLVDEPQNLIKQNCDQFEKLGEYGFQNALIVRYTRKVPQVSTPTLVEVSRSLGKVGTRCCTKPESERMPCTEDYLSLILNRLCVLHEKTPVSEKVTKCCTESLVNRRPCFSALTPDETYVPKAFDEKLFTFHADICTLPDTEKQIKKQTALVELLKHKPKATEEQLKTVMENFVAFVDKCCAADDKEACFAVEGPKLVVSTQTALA

Row | half-life [1] | half-life [2] | half-life [3] | half-life [4] | half-life [5] | Drug degradation [6] | Drug degradation [7] | IC50 [15] | Compound | other results
1 | 1.2 min | 39.2 min | 30.5 min | < 0.167 min | 26.7 min |  |  |  | O=C(N[C@H]1COC1=O)OCc1ccccc1 | 
2 | 7 min | 23.1 min | 19 min | < 0.167 min | 18 min | Active | Active |  | O=C(CCc1ccccc1)N[C@H]1COC1=O | 
3 | 16 min | 135 min | 100 min | < 0.167 min | 73.8 min | Active | Active |  | C[C@H]1OC(=O)[C@H]1NC(=O)CCc1ccccc1 | 
4 | 15.1 min | 115 min | 114 min | 0.233 min | 93.5 min |  |  |  | O=C1OCC1CCCCc1ccccc1 (centres undefined) | 
5 | < 1 min | 19 min | 15.9 min | < 0.167 min | 9.8 min | Active | Active |  | O=C(N[C@H]1COC1=O)c1ccc2ccccc2c1 | Drug degradation [8]: Active; Drug degradation [9]: Active; Drug degradation [10]: Active; Time [11]: <= 2 hr; Time [12]: <= 2 hr; Drug degradation [13]: Active; Drug degradation [14]: Active
6 | 3.2 min | 25.1 min | 20.9 min | 1.25 min | 12.1 min | Active | Active |  | CCOC(=O)c1ccc2cc(C(=O)N[C@H]3COC3=O)ccc2c1 | 
7 | < 1 min | 18.1 min | 19.1 min | 0.483 min | 8.2 min | Active | Active |  | COc1ccc2cc(C(=O)N[C@H]3COC3=O)ccc2c1 | 
8 | 2.7 min | 23.7 min | 19.5 min | < 0.167 min | 9.8 min | Active | Active |  | O=C(N[C@H]1COC1=O)c1ccc(C(=O)Oc2ccccc2)cc1 | 
9 | 5.8 min | 23.2 min | 18.8 min | 1.08 min | 13.4 min | Active | Active |  | O=C(N[C@H]1COC1=O)c1ccc(OCc2ccccc2)cc1 | 
10 | 3.3 min | 28.4 min | 20.9 min | 0.533 min | 12.6 min | Active | Active |  | O=C(N[C@H]1COC1=O)c1ccc(-c2ccccc2)cc1 | 
11 |  |  |  |  |  |  |  | > 100000 nM | O=C(N[C@@H](CO)C(=O)O)OCc1ccccc1 | 
12 | 11.4 min | 194 min | 134 min | < 0.167 min | 110 min |  |  | 130 nM | C[C@@H]1OC(=O)[C@@H]1NC(=O)OCCCCCc1ccccc1 | 
13 |  |  |  |  |  |  |  | 700 nM | O=C(N[C@@H]1COC1=O)OCc1ccccc1 | 
14 | 19.6 min | 43.4 min | 39 min | < 0.167 min | 33.7 min |  |  | 580 nM | CC(C)(C)OC(=O)N[C@H]1COC1=O | 
15 |  |  |  |  |  |  |  | 500 nM | CC(C)(C)OC(=O)N[C@@H]1COC1=O | 
16 | 4.6 min | 29.7 min | 25.1 min | < 0.167 min | 3.3 min |  |  | 15000 nM | O=C(NCc1ccccc1)N[C@H]1COC1=O | 
17 |  |  |  |  |  |  |  | 49200 nM | O=C(NCc1ccccc1)N[C@@H]1COC1=O | 
18 |  |  |  |  |  |  |  | 10000 nM | C[C@H]1OC(=O)[C@H]1NC(=O)OCc1ccccc1 | 
19 | 5.1 min | 185 min | 127 min | < 0.167 min | 108 min |  |  | 1000 nM | C[C@@H]1OC(=O)[C@@H]1NC(=O)OCc1ccccc1 | 
20 | 121 min | 217 min | 149 min | 0.217 min | 143 min |  |  | > 80000 nM | C[C@H]1OC(=O)[C@H]1NC(=O)OC(C)(C)C | 
21 | 129 min | 241 min | 147 min | 0.183 min | 122 min |  |  | 220 nM | C[C@@H]1OC(=O)[C@@H]1NC(=O)OC(C)(C)C | half-life [16]: 2.99 min; half-life [17]: 11.5 min; half-life [18]: 4.7 min; half-life [19]: 0.34 min; half-life [20]: 0.53 min; half-life [21]: 4.19 min; half-life [22]: 7.13 min; half-life [23]: 13.8 min; half-life [24]: 32 min; half-life [25]: 3.29 min
22 | 87.7 min | 93.8 min | 80.4 min | < 0.167 min | 80.7 min |  |  | 190 nM | C[C@@H]1OC(=O)[C@H]1NC(=O)OC(C)(C)C | 
23 |  |  |  |  |  |  |  | 4900 nM | C[C@H]1OC(=O)[C@@H]1NC(=O)OC(C)(C)C | 
24 |  |  |  |  |  |  |  | > 100000 nM | O=C(N[C@H](CO)C(=O)O)OCc1ccccc1 | 
25 |  |  |  |  |  |  |  | > 100000 nM | O=C(NC1CCC1=O)OCc1ccccc1 (racemic) | 
26 |  |  |  |  |  |  |  | > 100000 nM | O=C(NC1CCC1)OCc1ccccc1 [CYCLOBUTYLCARBAMIC ACID BENZYL ESTER] | 
